# Assay results taken from article PMC6558985 (Nature chemical biology, 2019).
# Changes are numbered by the printed parent chain.
# Columns and labels:
# [1] = molecular target: T1, Dm-spastin WT (Drosophila melanogaster, UniProt Q8I0P1, DEL311-372); experiment: Steady-state ATPase activity, NADH-coupled assay, Dm-spastin wildtype; type: biochemical, D. melanogaster
# T1 sequence (Q8I0P1 with tags, fused parts or gaps DEL311-372 limits assumed): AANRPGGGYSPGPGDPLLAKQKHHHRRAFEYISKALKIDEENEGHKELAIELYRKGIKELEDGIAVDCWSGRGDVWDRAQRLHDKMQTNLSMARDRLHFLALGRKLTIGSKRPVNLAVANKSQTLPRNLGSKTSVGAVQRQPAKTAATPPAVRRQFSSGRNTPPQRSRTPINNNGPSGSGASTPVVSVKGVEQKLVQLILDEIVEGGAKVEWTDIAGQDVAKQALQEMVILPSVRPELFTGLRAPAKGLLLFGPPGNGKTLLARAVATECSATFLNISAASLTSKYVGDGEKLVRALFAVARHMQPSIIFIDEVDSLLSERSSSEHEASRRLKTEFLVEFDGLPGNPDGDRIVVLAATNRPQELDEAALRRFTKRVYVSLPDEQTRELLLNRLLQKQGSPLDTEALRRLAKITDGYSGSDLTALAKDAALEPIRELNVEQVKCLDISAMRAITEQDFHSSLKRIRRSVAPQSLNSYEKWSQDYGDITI
# How it was run: (§1)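 Recombinant Dm-spastin, wildtype or point mutants, assayed by steady-state ATPase with NADH-coupled read-out at 0.5 mM MgATP over a test-compound concentration series. Data were fit to a sigmoidal dose-response equation to give IC50, average ± s.d., n = 3. Separately, rates across ATP concentrations were fit to a cooperative Michaelis-Menten equation for kcat and K1/2.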
# [2] = molecular target: T2, Hs-FIGL1 (Homo sapiens, UniProt Q6PIW4); experiment: Steady-state ATPase activity, NADH-coupled assay, Hs-FIGL1; type: biochemical; conditions: 10 µM compound, 0.5 mM MgATP
# T2 sequence (Q6PIW4 288-674): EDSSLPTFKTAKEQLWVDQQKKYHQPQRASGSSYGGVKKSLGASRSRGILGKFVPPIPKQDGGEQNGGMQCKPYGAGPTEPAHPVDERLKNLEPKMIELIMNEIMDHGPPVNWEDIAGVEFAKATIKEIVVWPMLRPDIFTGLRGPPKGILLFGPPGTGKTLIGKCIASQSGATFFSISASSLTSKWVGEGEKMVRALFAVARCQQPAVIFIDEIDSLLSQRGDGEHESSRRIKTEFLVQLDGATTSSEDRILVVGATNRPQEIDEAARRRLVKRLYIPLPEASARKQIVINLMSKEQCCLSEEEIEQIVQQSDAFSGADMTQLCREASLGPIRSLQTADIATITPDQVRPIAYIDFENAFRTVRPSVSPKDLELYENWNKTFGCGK
# How it was run: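 Recombinant AAA protein constructs assayed by steady-state ATPase with NADH-coupled read-out at 0.5 mM MgATP, with test compound at 2 µM or 10 µM. Activity is reported as percent of steady-state ATPase activity, average ± s.d., n = 3.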
# [3] = system: Dm-spastin, Hs-FIGL1, Hs-PCH2, Mm-VCP, Xl-katanin; experiment: Screen of selected kinase inhibitors against five AAA proteins; type: biochemical; conditions: 10 µM compound, 0.5 mM ATP
# How it was run: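 Five recombinant AAA proteins (Dm-spastin, Hs-FIGL1, Hs-PCH2, Mm-VCP, Xl-katanin) were screened for ATPase activity with each test compound at 10 µM and 0.5 mM MgATP. Activity is expressed as percent of the DMSO control, average of n = 2, binned in 10% steps.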
# [4] = molecular target: T3, Dm-spastin Q488V (Drosophila melanogaster, UniProt Q8I0P1, DEL311-372/Q488V); experiment: Steady-state ATPase activity, NADH-coupled assay, Dm-spastin Q488V; type: biochemical, D. melanogaster
# T3 sequence (Q8I0P1 with tags, fused parts or gaps DEL311-372/Q488V limits assumed): T1 sequence (Q8I0P1 with tags, fused parts or gaps DEL311-372 limits assumed) with Q218V
# How it was run: as §1
# [5] = molecular target: T4, Dm-spastin N527C (Drosophila melanogaster, UniProt Q8I0P1, DEL311-372/N527C); experiment: Steady-state ATPase activity, NADH-coupled assay, Dm-spastin N527C; type: biochemical, D. melanogaster
# T4 sequence (Q8I0P1 with tags, fused parts or gaps DEL311-372/N527C limits assumed): T1 sequence (Q8I0P1 with tags, fused parts or gaps DEL311-372 limits assumed) with N257C
# How it was run: as §1
# [6] = molecular target: T5, Dm-spastin N527T (Drosophila melanogaster, UniProt Q8I0P1, DEL311-372/N527T); experiment: Steady-state ATPase activity, NADH-coupled assay, Dm-spastin N527T; type: biochemical, D. melanogaster
# T5 sequence (Q8I0P1 with tags, fused parts or gaps DEL311-372/N527T limits assumed): T1 sequence (Q8I0P1 with tags, fused parts or gaps DEL311-372 limits assumed) with N257T
# How it was run: as §1
# [7] = molecular target: T6, Dm-spastin S689A (Drosophila melanogaster, UniProt Q8I0P1, DEL311-372/S689A); experiment: Steady-state ATPase activity, NADH-coupled assay, Dm-spastin S689A; type: biochemical, D. melanogaster
# T6 sequence (Q8I0P1 with tags, fused parts or gaps DEL311-372/S689A limits assumed): T1 sequence (Q8I0P1 with tags, fused parts or gaps DEL311-372 limits assumed) with S419A
# How it was run: as §1
# [8] = molecular target: T7, Dm-spastin T692A (Drosophila melanogaster, UniProt Q8I0P1, DEL311-372/T692A); experiment: Steady-state ATPase activity, NADH-coupled assay, Dm-spastin T692A; type: biochemical, D. melanogaster
# T7 sequence (Q8I0P1 with tags, fused parts or gaps DEL311-372/T692A limits assumed): T1 sequence (Q8I0P1 with tags, fused parts or gaps DEL311-372 limits assumed) with T422A
# How it was run: as §1
# [9] = molecular target: T8, Dm-spastin (Drosophila melanogaster, UniProt Q8I0P1, DEL311-372); experiment: In vitro microtubule-severing assay; type: biochemical, D. melanogaster; conditions: 2 µM inhibitor, 0.5 mM MgATP, 15 nM Dm-spastin
# T8 sequence (Q8I0P1 with tags, fused parts or gaps DEL311-372 limits assumed): T1 sequence (Q8I0P1 with tags, fused parts or gaps DEL311-372 limits assumed)
# [10] = molecular target: T9, Hs-spastin (Homo sapiens, UniProt Q9UBP0); experiment: Steady-state ATPase activity, NADH-coupled assay, Hs-spastin wildtype; type: biochemical
# T9 sequence (Q9UBP0 229-616): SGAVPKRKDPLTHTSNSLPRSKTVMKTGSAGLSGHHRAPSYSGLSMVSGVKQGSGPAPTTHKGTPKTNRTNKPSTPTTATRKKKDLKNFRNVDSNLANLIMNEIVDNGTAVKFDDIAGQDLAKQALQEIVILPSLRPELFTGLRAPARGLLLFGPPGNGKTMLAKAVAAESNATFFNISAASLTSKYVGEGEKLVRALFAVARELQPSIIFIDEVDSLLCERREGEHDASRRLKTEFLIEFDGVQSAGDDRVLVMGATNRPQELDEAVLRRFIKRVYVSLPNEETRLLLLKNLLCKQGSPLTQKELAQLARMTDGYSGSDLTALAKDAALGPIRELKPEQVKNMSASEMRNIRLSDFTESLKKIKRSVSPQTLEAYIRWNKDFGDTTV
# How it was run: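 Recombinant human spastin purified from E. coli. Steady-state ATPase inhibition was measured over a test-compound concentration series at 1 mM ATP. IC50 reported as average ± s.d., n = 3.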
compound,measurement,setting,value
"N#CCc1ccc(Nc2nc(Nc3cc(C4CC4)[nH]n3)c3ccccc3n2)cc1 [compound 1, 2-(4-((4-((5-cyclopropyl-1H-pyrazol-3-yl)amino)quinazolin-2-yl)amino)phenyl)acetonitrile, reference compound]",inhibition of the ATPase activity of Dm-spastin,"[1]; 10 µM compound, 0.5 mM MgATP",substantially inhibited
same,potency of Dm-spastin inhibition (dose-dependent analysis),"[1]; 0.5 mM MgATP, IC50 not determined",micromolar range
same,inhibition of Hs-FIGL1 ATPase activity,[2],also inhibited Hs-FIGL1
same,inhibition of ATPase activity of at least one of five AAA proteins,[3],> 50%
"CN1CCN(c2nc(Nc3cc(-c4ccccc4)[nH]n3)c3ccccc3n2)CC1 [compound 4, 2-(4-methylpiperazin-1-yl)-N-(5-phenyl-1H-pyrazol-3-yl)quinazolin-4-amine]",IC50,[1],1000 ± 600 nM
same,selectivity for Dm-spastin over four other AAA proteins,"[1]; 2 µM (Fig. 2 legend; text says 10 µM), 0.5 mM MgATP",increased selectivity for Dm-spastin
same,effect on K1/2 of Dm-spastin across a range of ATP concentrations,[1]; MgATP 0.027 to 3 mM,increases in K1/2 at higher compound concentrations
same,effect on kcat of Dm-spastin across a range of ATP concentrations,[1]; MgATP 0.027 to 3 mM,not substantial changes in kcat
same,IC50,[4],~12500 nM
same,IC50,[5],2900 ± 500 nM
same,reduction of potency by N527C mutation relative to Dm-spastin WT,[5]; P-loop mutation,~ 3 fold
same,IC50,[6],> 30000 nM
same,IC50,[7],900 ± 200 nM
same,change of potency by S689A mutation relative to Dm-spastin WT,[7]; sensor-II mutation,no substantial difference
same,IC50,[8],1500 ± 400 nM
same,reduction of potency by T692A mutation relative to Dm-spastin WT,[8]; sensor-II mutation,~ 2 fold
"C[C@@H]1CNCCN1c1nc(Nc2cc(C(C)(C)C)[nH]n2)c2ccccc2n1 [compound 5, (R)-N-(5-(tert-butyl)-1H-pyrazol-3-yl)-2-(2-methyl-piperazin-1-yl)quinazolin-4-amine]",IC50,[1],106 ± 35 nM
same,potency on Dm-spastin ATPase relative to compound 4 (more potent),[1]; 0.5 mM MgATP,~ 10 fold
same,Dm-spastin dependent microtubule-severing,[9],blocked
"C[C@@H]1CNCCN1c1nc(Nc2cc(C(C)(C)C)[nH]n2)c2cc[nH]c2n1 [compound 6, (R)-N-(5-(tert-butyl)-1H-pyrazol-3-yl)-2-(2-methylpiperazin-1-yl)-7H-pyrrolo[2,3-d]pyrimidin-4-amine]",IC50,[10],132 ± 55 nM
same,improved potency on Hs-spastin with respect to compound 5,[10]; 1 mM ATP,~ 30 fold
